The text below walks through data of article PMC7616001 (Journal of medicinal chemistry, 2022).

A short description of one series: Cyclic voltammetry. It counts as physicochemical. The conditions noted are these: acetonitrile, 0.1 M NEt4BF4.
Another series has as its system ROS level in HeLa cells. Kind of series: H2DCF-DA intracellular ROS assay. It counts as cell-based, human. Particulars: 10 μM, 1-8 h. In short, it runs like this:
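HeLa plated at 10 × 10^3 per well, grown overnight, then exposed to 10 μM test compound for 1, 2, 4 or 8 h. Washed with PBS and loaded with 10 μM H2DCF‑DA for 30 min. Washed again, phenol red‑free DMEM added, fluorescence read immediately. Three biological replicates.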

For series [1] the following is noted: cited from earlier work.
For series [2], the system named is A2780. Particulars: cited from earlier work.
Series [3] relates to HeLa. The conditions noted are these: read-out: IC50 HeLa; 72 h continuous exposure, MTT assay; cited from earlier work. A general note: Tetrazolium assays rely on reduction of a dye to a coloured formazan, in cell work by metabolically active cells.
The test system of series [4] is A2780. Kind of series: MTT assay, 72 h continuous exposure, A2780 cells. It counts as cell-based, human. The conditions noted are these: read-out: IC50 A2780; 72 h continuous exposure, MTT assay. In short, it runs like this:
(§1)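 Ovarian lines grown in RPMI with 10% FBS and 1% penicillin/streptomycin; A2780Cis kept on 2 μM cisplatin 3 days each week. HeLa grown in DMEM with the same supplements. 3 × 10^3 cells/well, overnight, then serial dilutions of DMSO stocks (final DMSO ≤0.1%); cisplatin stock in PBS. 72 h continuous exposure, MTT 0.5 mg/mL 3 h, formazan in DMSO, A570 normalised to untreated. IC50 from curves; ≥3 independent experiments.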

In series [5] the test system is A2780cis. The conditions noted are these: A2780Cis versus wild-type A2780; cited from earlier work.
For series [6], the system named is HeLa. Kind of series: 72 h crystal violet. The conditions noted are these: HeLa and A2780, 72 h. It counts as cell-based, human. In short, it runs like this: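 Seeding and dosing as for MTT: 3 × 10^3 cells/well, overnight, final DMSO ≤0.1%, 72 h exposure. Wells washed with PBS and fixed in 4% paraformaldehyde for 15 min. Crystal violet stained, dried, dissolved in 96% ethanol and A570 read. IC50 derived from dose–response curves.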

Series [7] has as its system A2780cis. Kind of series: MTT assay, 72 h continuous exposure, cisplatin-resistant A2780Cis cells. It counts as cell-based, human. The conditions noted are these: read-out: IC50 A2780cis; 72 h continuous exposure, MTT assay. In short, it runs like this: as §1
The test system of series [8] is HeLa cells. The series can be described thus: Intracellular distribution between nucleus and cytoplasm, ICP-MS. It counts as cell-based, human. Particulars: 10 μM, 24 h exposure. In short, it runs like this: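 5 × 10^6 HeLa per 100 mm plate, grown overnight. Exposed 24 h to 10 μM test compound, with 10 μM cisplatin as comparator. PBS‑washed, trypsinised, counted. Nuclear and cytoplasmic fractions isolated with a commercial kit. Protein measured by BCA assay, metal by ICP‑MS. Three experiments of ≥3 replicates.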

Series [9] has as its system PARP, p53, cleaved caspase 3 in HeLa cells. The series can be described thus: Western blot of apoptosis-related marker proteins. It counts as cell-based, human. Particulars: 24 h, cisplatin 10 μM, 1 at 1/4 × IC50 to IC50. In short, it runs like this: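 ~2 million HeLa per 60 mm dish, grown to 80–90% confluency, treated 24 h at 10, 20 or 40 μM. Lysed in RIPA buffer with protease inhibitors. Membranes blocked with 2% skim milk in 0.1% Tween 20 for 30 min. Primary antibody 1:1000 overnight at 4 °C; HRP secondary antibody.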
Background: A western blot detects proteins with antibodies after separation by electrophoresis.

The subject of series [10] is HeLa cells. The series can be described thus: Annexin-V/PI dual staining flow cytometry. It counts as cell-based, human. The conditions noted are these: 10 μM (0.7 × IC50/24h). A general note: A flow cytometer gives signals particle by particle.
In series [11] the test system is MEF-Bax/Bak^+/+ and MEF-Bax/Bak^−/− cell lines. The series can be described thus: Cytotoxicity in MEF-Bax/Bak+/+ versus MEF-Bax/Bak−/− cells. It counts as cell-based, murine.
Series [12] deals with HeLa. Kind of series: MTT assay, 72 h continuous exposure, HeLa cells. It counts as cell-based, human. Particulars: read-out: IC50 HeLa; 72 h continuous exposure, MTT assay. In short, it runs like this: as §1
[13] abbreviates: read-out: IC50 in A2780 cells, reported antitumor activities.

Like-named read-outs stand apart in the source and are kept apart here.

Take `O=C(CC(=O)C(F)(F)F)[c-]1cccc1.[Fe+2].c1cc[cH-]c1` [Compound L1, 4,4,4-trifluoro-1-ferrocenylbutane-1,3-dione]: the “oxidation potential (vs Fc^+/0)” value in the series “Cyclic voltammetry” stood at 287 mV. The “intracellular ROS level (H2DCF-DA)” value with ROS level in HeLa cells is “unable to elevate the level of intracellular ROS”. The pKa in series [1] was 6.5. Further, the IC50 with A2780 [2] (read-out: IC50 A2780, 72 h, MTT assay) is 11.4 ± 2 µM; in the series on HeLa [3] it was 23 µM.
In the case of `N.N.[Cl][Pt][Cl]` [cisplatin, reference compound], the IC50 in the series on A2780 [4] was 800 ± 100 nM; in the series with A2780cis [7], 6.7 ± 0.1 µM; in the series with HeLa [12], 3000 ± 100 nM. For the same molecule, in the series on A2780cis [5], the “resistance factor, RF” value is given as 9.7. Further, in the series with HeLa [6], the “IC50 from CV assay compared to IC50 from MTT assay” value is given as “comparable”. In addition, the “metal content in nuclear fraction relative to cytoplasmic fraction” value in the series on HeLa cells [8] is “equally distributed between the cytoplasm and nucleus”. Besides, in [9], the “apoptosis markers (PARP cleavage, p53, cleaved caspase 3)” value is “cleavage of PARP and sharp upregulation of P53 and cleaved caspase 3”. In addition, in the series on HeLa cells [10], the “AV^+/PI^− cells (early apoptosis)” value is recorded as 13.4%. Besides, in [11], the “IC50 in MEF-Bax/Bak^−/− compared to MEF-Bax/Bak^+/+ cells” value is recorded as 2.5 fold.
`O=C1[O][Pt]2([NH][C@@H]3CCCC[C@H]3[NH]2)[O]C1=O` [oxaliplatin, reference compound]: in the series on HeLa [12], the IC50 stood at 2100 ± 300 nM.
Regarding “[Ru(η^6-arene)(PTA)-(4,4,4-trifluoro-1-(4-chlorophenyl)-1,3-butanedionato)]”, the IC50 in the series on A2780 [2] (setting [13]) is 34.8 µM.
[Ru(η^6-arene)Cl(curcuminato)]: the IC50 in the series on A2780 [2] (setting [13]) was 23.4 µM.

Broadly, the pKa is the negative logarithm of the acid dissociation constant. As a reminder, the IC50 is the point on the concentration scale where inhibition reaches its midpoint.
